# Legend:
# Mus musculus [1] = species: Mus musculus; assay: Days of the first positive reaction in […] mice.; type: functional
# Procedure, shortened: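 Phototoxic skin reaction test in depilated female CD-1 mice. A single oral dose (gavage) or subcutaneous dose was given, followed 1 h later by 3 h of UVA exposure (320–400 nm). The regimen was repeated for up to 4 consecutive days, with initial doses of 30, 100 and 300 mg/kg. PTD50 was derived by the probit method. The first day of positive reaction and the no-effect dose were taken from the raw data.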
# Mus musculus [2] = species: Mus musculus; assay: Number of mice which show positive phototoxic reaction in 5 mice; type: functional
# Escherichia coli [3] = assay: In vivo efficacy in mouse protection test in Escherichia coli Vogel administered by subcutaneous injection.; type: functional; conditions: Escherichia coli, sc; read-out: PD50
# Procedure, shortened: (§1)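 Acute lethal systemic infections in female Charles River CD-1 mice. A single dose was given at challenge, orally by gavage or by subcutaneous injection. PD50 (median protective dose, mg/kg) was determined.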
# Escherichia coli [4] = assay: In vivo efficacy in mouse protection test in Escherichia coli Vogel dose administered orally by gavage.; type: functional; conditions: Escherichia coli, po; read-out: PD50; procedure, shortened: as §1
# Escherichia coli [5] = assay: Minimum inhibitory concentration (MIC) against gram negative bacteria Escherichia coli H-560.; type: functional; conditions: Escherichia coli; read-out: MIC
# Procedure, shortened: (§2)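 MICs were determined by standard broth microtitration against 11 Gram-positive and Gram-negative organisms, in µg/mL. Values come from duplicate or triplicate experiments and are accurate to ±50%.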
# Escherichia coli [6] = assay: Minimum inhibitory concentration (MIC) against gram negative bacteria Escherichia coli Vogel.; type: functional; conditions: Escherichia coli; read-out: MIC; procedure, shortened: as §2
# Enterobacter cloacae = assay: Minimum inhibitory concentration (MIC) against gram negative bacteria Enterobacter cloacae MA-2646.; type: functional
# Klebsiella pneumoniae = assay: Minimum inhibitory concentration (MIC) against gram negative bacteria Klebsiella pneumoniae MGH-2.; type: functional; conditions: Klebsiella pneumoniae; read-out: MIC; procedure, shortened: as §2
# Mus musculus [7] = species: Mus musculus; assay: Dose required to induce phototoxic reaction in 50% of mice by probit method at different dosage forms.; type: functional
# Mus musculus [8] = species: Mus musculus; assay: Dose which has no effect to induce phototoxic reaction in 50% of mice by probit method.; type: functional
# Mus musculus [9] = assay: Maximum tolerance dose was measured for phototoxic skin reaction by po administration; type: functional
# [10] = Minimum inhibitory concentration (MIC) against gram negative bacteria Prot. rettgeri M-1771.; type: functional, Providencia rettgeri; conditions: Providencia rettgeri; read-out: MIC; procedure, shortened: as §2
# Pseudomonas aeruginosa [11] = assay: Minimum inhibitory concentration (MIC) against gram negative bacteria Pseudomonas aeruginosa UI-18.; type: functional; conditions: Pseudomonas aeruginosa; read-out: MIC; procedure, shortened: as §2
# Streptococcus pyogenes [12] = assay: In vivo efficacy (s.c.) against Streptococcus pyogenes C-203 in mouse protection test; type: functional; conditions: Streptococcus pyogenes, sc; read-out: PD50; procedure, shortened: as §1
# Streptococcus pyogenes [13] = assay: In vivo efficacy (orally) against Streptococcus pyogenes C-203 in mouse protection test; type: functional; conditions: Streptococcus pyogenes, po; read-out: PD50; procedure, shortened: as §1
# Staphylococcus aureus [14] = assay: Minimum inhibitory concentration (MIC) against gram positive bacteria Staphylococcus aureus H-228.; type: functional; conditions: Staphylococcus aureus; read-out: MIC; procedure, shortened: as §2
# Staphylococcus aureus [15] = assay: Minimum inhibitory concentration (MIC) against gram positive bacteria Staphylococcus aureus UC-76.; type: functional; conditions: Staphylococcus aureus; read-out: MIC; procedure, shortened: as §2
# Enterococcus faecalis = assay: Minimum inhibitory concentration (MIC) against gram positive bacteria Streptococcus faecalis MGH-2.; type: functional; conditions: Enterococcus faecalis; read-out: MIC; procedure, shortened: as §2
# Streptococcus pneumoniae [16] = assay: Minimum inhibitory concentration (MIC) against gram positive bacteria Streptococcus pneumoniae SV-1.; type: functional; conditions: Streptococcus pneumoniae; read-out: MIC; procedure, shortened: as §2
# Streptococcus pyogenes [17] = assay: Minimum inhibitory concentration (MIC) against gram positive bacteria Streptococcus pyogenes C-203.; type: functional; conditions: Streptococcus pyogenes; read-out: MIC; procedure, shortened: as §2
# Pseudomonas aeruginosa [18] = assay: In vivo efficacy (s.c.) against Pseudomonas aeruginosa in mouse protection test; type: functional; conditions: Pseudomonas aeruginosa, sc; read-out: PD50; procedure, shortened: as §1
# Pseudomonas aeruginosa [19] = assay: In vivo efficacy (orally) against Pseudomonas aeruginosa in mouse protection test; type: functional; conditions: Pseudomonas aeruginosa, po; read-out: PD50; procedure, shortened: as §1
# Streptococcus pneumoniae [20] = assay: In vivo efficacy (s.c.) against Streptococcus pneumoniae SV-1 in mouse protection test; type: functional; conditions: Streptococcus pneumoniae, sc; read-out: PD50; procedure, shortened: as §1
# Streptococcus pneumoniae [21] = assay: In vivo efficacy (orally) against Streptococcus pneumoniae SV-1 in mouse protection test; type: functional; conditions: Streptococcus pneumoniae, po; read-out: PD50; procedure, shortened: as §1
structure (smiles),measurement,setting,value
CCNCC1CCN(c2cc3c(cc2F)c(=O)c(C(=O)O)cn3C2CC2)C1 (stereo unspecified),Day of first positve reaction,Mus musculus [1],0
same,No. of pos rxns,Mus musculus [2],0
same,ED50,Escherichia coli [3],2.4 mg/kg
same,ED50,Escherichia coli [4],35 mg/kg
same,MIC,Escherichia coli [5],0.05 µg/mL
same,MIC,Escherichia coli [6],0.2 µg/mL
same,MIC,Enterobacter cloacae,0.4 µg/mL
same,MIC,Klebsiella pneumoniae,0.2 µg/mL
same,PTD50,Mus musculus [7],>100 mg/kg
same,No effect dose,Mus musculus [8],100 mg/kg
same,MTD,Mus musculus [9],100 mg/kg
same,MIC,[10],0.8 µg/mL
same,MIC,Pseudomonas aeruginosa [11],1.6 µg/mL
same,ED50,Streptococcus pyogenes [12],4.5 mg/kg
same,ED50,Streptococcus pyogenes [13],46 mg/kg
same,MIC,Staphylococcus aureus [14],0.4 µg/mL
same,MIC,Staphylococcus aureus [15],0.013 µg/mL
same,MIC,Enterococcus faecalis,0.2 µg/mL
same,MIC,Streptococcus pneumoniae [16],0.2 µg/mL
same,MIC,Streptococcus pyogenes [17],0.05 µg/mL
CCNCC1CCN(c2c(F)cc3c(=O)c(C(=O)O)cn(C4CC4)c3c2F)C1 (stereo unspecified) [PD-117558],Day of first positve reaction,Mus musculus [1],1
same,No. of pos rxns,Mus musculus [2],5
same,ED50,Escherichia coli [3],1 mg/kg
same,ED50,Escherichia coli [4],4.2 mg/kg
same,MIC,Escherichia coli [5],0.013 µg/mL
same,MIC,Escherichia coli [6],0.05 µg/mL
same,MIC,Enterobacter cloacae,0.1 µg/mL
same,MIC,Klebsiella pneumoniae,0.2 µg/mL
same,PTD50,Mus musculus [7],<30 mg/kg
same,No effect dose,Mus musculus [8],30 mg/kg
same,MTD,Mus musculus [9],30 mg/kg
same,MIC,[10],0.4 µg/mL
same,ED50,Pseudomonas aeruginosa [18],40 mg/kg
same,ED50,Pseudomonas aeruginosa [19],59 mg/kg
same,MIC,Pseudomonas aeruginosa [11],0.4 µg/mL
same,ED50,Streptococcus pyogenes [12],0.5 mg/kg
same,ED50,Streptococcus pyogenes [13],1.8 mg/kg
same,MIC,Staphylococcus aureus [14],0.05 µg/mL
same,MIC,Staphylococcus aureus [15],0.006 µg/mL
same,MIC,Enterococcus faecalis,0.025 µg/mL
same,MIC,Streptococcus pneumoniae [16],0.025 µg/mL
same,ED50,Streptococcus pneumoniae [20],1.9 mg/kg
same,ED50,Streptococcus pneumoniae [21],3.3 mg/kg
NC1CCN(c2cc3c(cc2F)c(=O)c(C(=O)O)cn3C2CC2)C1 (stereo unspecified),Day of first positve reaction,Mus musculus [1],0
same,No. of pos rxns,Mus musculus [2],0
same,ED50,Escherichia coli [3],0.5 mg/kg
same,ED50,Escherichia coli [4],3.4 mg/kg
same,MIC,Escherichia coli [5],0.006 µg/mL
same,MIC,Escherichia coli [6],0.05 µg/mL
same,MIC,Enterobacter cloacae,0.025 µg/mL
same,MIC,Klebsiella pneumoniae,0.05 µg/mL
same,PTD50,Mus musculus [7],>300 mg/kg
same,No effect dose,Mus musculus [8],300 mg/kg
same,MTD,Mus musculus [9],300 mg/kg
same,MIC,[10],0.1 µg/mL
same,ED50,Pseudomonas aeruginosa [18],5.4 mg/kg
same,ED50,Pseudomonas aeruginosa [19],49 mg/kg
same,MIC,Pseudomonas aeruginosa [11],0.1 µg/mL
same,ED50,Streptococcus pyogenes [12],11 mg/kg
same,ED50,Streptococcus pyogenes [13],97 mg/kg
same,MIC,Staphylococcus aureus [14],0.1 µg/mL
same,MIC,Staphylococcus aureus [15],0.025 µg/mL
same,MIC,Enterococcus faecalis,0.1 µg/mL
same,MIC,Streptococcus pneumoniae [16],0.05 µg/mL
same,MIC,Streptococcus pyogenes [17],0.1 µg/mL
same,ED50,Streptococcus pneumoniae [20],23 mg/kg
same,ED50,Streptococcus pneumoniae [21],> 100 mg/kg
CCn1cc(C(=O)O)c(=O)c2cc(F)c(N3CCN(C)CC3)cc21 [PEFLOXACIN],Day of first positve reaction,Mus musculus [1],4
same,No. of pos rxns,Mus musculus [2],2
same,ED50,Escherichia coli [3],2 mg/kg
same,ED50,Escherichia coli [4],3 mg/kg
same,MIC,Escherichia coli [5],0.1 µg/mL
same,MIC,Escherichia coli [6],0.025 µg/mL
same,MIC,Klebsiella pneumoniae,0.05 µg/mL
same,PTD50,Mus musculus [7],265 mg/kg
same,No effect dose,Mus musculus [8],>172 mg/kg
same,MTD,Mus musculus [9],300 mg/kg
same,MIC,[10],0.05 µg/mL
same,ED50,Pseudomonas aeruginosa [18],26 mg/kg
same,ED50,Pseudomonas aeruginosa [19],38 mg/kg
same,MIC,Pseudomonas aeruginosa [11],0.4 µg/mL
same,ED50,Streptococcus pyogenes [12],94 mg/kg
same,ED50,Streptococcus pyogenes [13],110 mg/kg
same,MIC,Staphylococcus aureus [14],0.2 µg/mL
same,MIC,Staphylococcus aureus [15],0.1 µg/mL
same,MIC,Enterococcus faecalis,0.8 µg/mL
same,MIC,Streptococcus pneumoniae [16],0.8 µg/mL
same,MIC,Streptococcus pyogenes [17],0.8 µg/mL
same,ED50,Streptococcus pneumoniae [20],96 mg/kg
same,ED50,Streptococcus pneumoniae [21],> 200 mg/kg
NC1CCN(c2cc3c(cc2F)c(=O)c(C(=O)O)cn3C2CC2)CC1,Day of first positve reaction,Mus musculus [1],0
same,No. of pos rxns,Mus musculus [2],0
same,ED50,Escherichia coli [3],3.8 mg/kg
same,ED50,Escherichia coli [4],18 mg/kg
same,MIC,Escherichia coli [5],0.4 µg/mL
same,MIC,Escherichia coli [6],0.4 µg/mL
same,MIC,Enterobacter cloacae,0.4 µg/mL
same,MIC,Klebsiella pneumoniae,0.8 µg/mL
same,PTD50,Mus musculus [7],>100 mg/kg
same,No effect dose,Mus musculus [8],100 mg/kg
same,MTD,Mus musculus [9],100 mg/kg
same,MIC,[10],1.6 µg/mL
same,MIC,Pseudomonas aeruginosa [11],3.1 µg/mL
same,MIC,Staphylococcus aureus [14],1.6 µg/mL
same,MIC,Staphylococcus aureus [15],0.2 µg/mL
same,MIC,Enterococcus faecalis,0.8 µg/mL
same,MIC,Streptococcus pneumoniae [16],0.4 µg/mL
same,MIC,Streptococcus pyogenes [17],0.4 µg/mL
NC1CCN(c2c(F)cc3c(=O)c(C(=O)O)cn(C4CC4)c3c2C(F)(F)F)CC1,Day of first positve reaction,Mus musculus [1],0
same,No. of pos rxns,Mus musculus [2],0
same,ED50,Escherichia coli [3],4.5 mg/kg
same,ED50,Escherichia coli [4],12.5 mg/kg
same,MIC,Escherichia coli [5],0.2 µg/mL
same,MIC,Escherichia coli [6],0.2 µg/mL
same,MIC,Enterobacter cloacae,0.2 µg/mL
same,MIC,Klebsiella pneumoniae,0.4 µg/mL
same,PTD50,Mus musculus [7],>100 mg/kg
same,No effect dose,Mus musculus [8],100 mg/kg
same,MTD,Mus musculus [9],100 mg/kg
same,MIC,[10],0.8 µg/mL
same,MIC,Pseudomonas aeruginosa [11],3.1 µg/mL
same,MIC,Staphylococcus aureus [14],0.1 µg/mL
same,MIC,Staphylococcus aureus [15],0.05 µg/mL
same,MIC,Enterococcus faecalis,0.2 µg/mL
same,MIC,Streptococcus pneumoniae [16],0.2 µg/mL
same,MIC,Streptococcus pyogenes [17],0.1 µg/mL
CC1(CN)CCN(c2cc3c(cc2F)c(=O)c(C(=O)O)cn3C2CC2)C1 (stereo unspecified),Day of first positve reaction,Mus musculus [1],0
same,No. of pos rxns,Mus musculus [2],0
same,ED50,Escherichia coli [3],1.7 mg/kg
same,ED50,Escherichia coli [4],26 mg/kg
same,MIC,Escherichia coli [5],0.025 µg/mL
same,MIC,Escherichia coli [6],0.025 µg/mL
same,MIC,Enterobacter cloacae,0.05 µg/mL
same,MIC,Klebsiella pneumoniae,0.2 µg/mL
same,PTD50,Mus musculus [7],>100 mg/kg
same,No effect dose,Mus musculus [8],100 mg/kg
same,MTD,Mus musculus [9],100 mg/kg
same,MIC,[10],0.4 µg/mL
same,MIC,Pseudomonas aeruginosa [11],1.6 µg/mL
same,MIC,Staphylococcus aureus [14],0.1 µg/mL
same,MIC,Staphylococcus aureus [15],0.013 µg/mL
same,MIC,Enterococcus faecalis,0.05 µg/mL
same,MIC,Streptococcus pneumoniae [16],0.003 µg/mL
same,MIC,Streptococcus pyogenes [17],0.003 µg/mL
same,ED50,Streptococcus pneumoniae [20],0.45 mg/kg
same,ED50,Streptococcus pneumoniae [21],12 mg/kg

# Reference: ChEMBL document CHEMBL1125291, “New 8-(trifluoromethyl)-substituted quinolones. The benefits of the 8-fluoro group with reduced phototoxic risk” (1992)
